As usually defined, the inhibition is the change of the read-out against control, counted positive when it falls. The term IC50 denotes the concentration that gives 50% inhibition.

From ChEMBL document CHEMBL4477200, “Design, Synthesis, and Preclinical Evaluation of 4-Substituted-5-methyl-furo[2,3-d]pyrimidines as Microtubule Targeting Agents That Are Effective against Multidrug Resistant Cancer Cells” (J Med Chem, 2016) come the findings set out here.

Calls of active or inactive are those of the source. The rule behind the calls is not given here.

For test [1], the target named is T1, Tubulin (Bos taurus) (UniProt Q6B856+Q862L2+Q862F3). The test can be described thus: Inhibition of [3H]colchicine binding to tubulin in bovine brain homogenate at 5 uM incubated for 10 mins by DEAE-cellulose filter assay. It counts as tissue-based.
The target of the next test is Tubulin (Homo sapiens) (UniProt P68371+Q9H4B7+P0DPH7+P68366+Q13509+Q71U36+P04350+Q3ZCM7+P07437+P68363+Q9BQE3+Q6PEY2+Q13885+Q9BVA1+Q9BUF5). The test can be described thus: Induction of microtubule disruption in human HeLa cells assessed as multipolarization of spindle at 5 times IC50 incubated for 18 hrs by indirect immunofluorescence analysis relative to vehicle-treated control. The class given is cell-based. A digest of the protocol: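 Mitotic spindles and microtubules were imaged by indirect immunofluorescence with a β-tubulin antibody and compared with vehicle-treated cells.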

The subject of test [2] is HeLa. Put plainly: Antiproliferative activity against human HeLa cells after 48 hrs by SRB assay. The class given is functional, cell-based. In outline:
(§1)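 SRB assay; IC50 is the mean of three independent experiments, each run in triplicate. Cells were kept at 37 °C under 5% CO2. HeLa and SK-OV-3 lines (parental and MDR1-M6/6) were grown in Basal Medium Eagle with 10% FBS, 1% GlutaMAX and 50 µg/mL gentamycin. HeLa WTβIII was grown in DMEM with 10% FBS.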
(In general: The SRB assay estimates cell density from bound dye.)

The test system of test [3] is Tubulin (Rattus norvegicus). Put plainly: Induction of microtubule depolymerization in rat A10 cells at 2 times EC50 incubated for 18 hrs by indirect immunofluorescence analysis.
The target in the next test is Tubulin (Bos taurus, UniProt Q6B856+Q862L2+Q862F3). Put plainly: Inhibition of tubulin assembly in bovine brain […] assessed as reduction in turbidity increase preincubated for 15 mins followed by GTP addition measured for 20 mins by spectrophotometric analysis. In outline: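 Purified bovine brain tubulin, 1.0 mg/mL (10 µM), was preincubated 15 min at 30 °C in 0.8 M monosodium glutamate (pH 6.6) with compound and 4% DMSO. Mixtures were chilled and 0.4 mM GTP added. Turbidity was followed for 20 min at 30 °C. IC50 is the concentration halving the turbidity increase, interpolated between tested concentrations.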

The test system of test [4] is SK-OV-3. The test can be described thus: Relative ratio of IC50 for human SKOV3 cells expressing MDR1-M6/6 to IC50 for human SKOV3 cells. It counts as functional. In outline:
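Rr is the IC50 in Pgp-expressing SK-OV-3 MDR1-M6/6 cells divided by the IC50 in parental SK-OV-3 cells. Both IC50s come from the SRB assay, averaging three independent experiments run in triplicate.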

Test [5] has as its system HeLa. The test can be described thus: Cell cycle arrest in human HeLa cells assessed as accumulation at G2/M phase at 5 times IC50 after 18 hrs by flow cytometry (reference value: 17.11 +/- 1.09%). It counts as functional. Background: In flow cytometry, cells or beads pass a laser one at a time.
Test [6] concerns SK-OV-3. Put plainly: Antiproliferative activity against multidrug resistant human SKOV3 cells expressing MDR1-M6/6 after 48 hrs by SRB assay. As to conditions: SK-OV-3, 48 h. The class given is functional, cell-based. A digest of the protocol:
as §1

Test [7] relates to HeLa. Put plainly: Relative ratio of IC50 for human HeLa cells expressing wild type beta3 tubulin to IC50 for human HeLa cells. It counts as functional.
In test [8] the test system is HeLa. Put plainly: Antiproliferative activity against multidrug resistant human HeLa cells expressing wild type beta3 tubulin after 48 hrs by SRB assay. The class given is functional, cell-based. A digest of the protocol: as §1
Test [9] deals with SK-OV-3. Put plainly: Cytotoxicity against human SKOV3 cells assessed as growth inhibition after 48 hrs by SRB assay. The class given is functional, cell-based. As to conditions: SK-OV-3, 48 h. In outline:
as §1

In test [10] the target is T1, Tubulin (Bos taurus). The test can be described thus: Displacement of [3H]colchicine from tubulin in bovine brain homogenate at 1 uM incubated for 10 mins by DEAE-cellulose filter assay. The class given is tissue-based.
The subject of another test is MDA-MB-435. The test can be described thus: Antitumor activity against human MDA-MB-435 cells xenografted in nude mouse assessed as tumor growth inhibition at 20 mg/kg, ip dosed on days 0 , 2, 4, 6, 8 and 11 relative to control. (In xenograft studies the graft and the host belong to different species.)

Take `CCCCN(c1ccc(OC)cc1)c1ncnc2occ(C)c12`: the results for the inhibition at Tubulin (Bos taurus) [1] and at Tubulin (Bos taurus) [10] were 87% and 61%, respectively. The outcome (on Tubulin (Homo sapiens); in test [3]) was Active. Further, the IC50 in the test on HeLa [2] worked out at 111 nM; at Tubulin it was 1300 nM; in the test on SK-OV-3 [6], 200 nM; with HeLa [8], 116 nM; in the test with SK-OV-3 [9], 148 nM. The “Ratio IC50” value was 1.4 in the test on SK-OV-3 [4] and 1 in the test with HeLa [7]. In addition, the Activity in the test on HeLa [5] was determined as 64.96%.
Turning to `COc1ccc(/C=C\c2cc(OC)c(OC)c(OC)c2)cc1O` [COMBRETASTATIN A4], the Activity in the test on HeLa [5] is recorded as 67.58%.
Consider `CCc1ccc(N(C)c2ncnc3occ(C)c23)cc1`, for which the result (on Tubulin (Homo sapiens); in [3]) was Active. Moreover, the IC50 in the test on HeLa [2] turned out to be 120 nM; with SK-OV-3 [6], 162 nM; with HeLa [8], 159 nM; in the test on SK-OV-3 [9], 156 nM. In addition, the “Ratio IC50” value in the test with SK-OV-3 [4] amounted to 1; with HeLa [7], 1.3. The Activity with HeLa [5] was 76.19%.
Turning to `CCCN(c1ccc(OC)cc1)c1ncnc2occ(C)c12`, the figures for the inhibition at Tubulin (Bos taurus) [1] and at Tubulin (Bos taurus) [10] were 92% and 75%, respectively. The outcome (at Tubulin (Homo sapiens); in test [3]) was Active. For the same compound, the IC50 in the test with HeLa [2] came to 33.8 nM; on Tubulin, 1100 nM; with SK-OV-3 [6], 71 nM; with HeLa [8], 35.3 nM; with SK-OV-3 [9], 40.3 nM. Also, the “Ratio IC50” value in the test on SK-OV-3 [4] is given as 1.8; with HeLa [7] it was 1. In addition, the Activity in the test with HeLa [5] is given as 89.25%.
Turning to `CSc1ccc(N(C)c2ncnc3occ(C)c23)cc1`, the results for the inhibition on Tubulin (Bos taurus) [1] and on Tubulin (Bos taurus) [10] were 94% and 79%, respectively. The result (at Tubulin (Homo sapiens); in [3]) was Active. In addition, the half-maximal inhibitory concentration (IC50) stood at 15.7 nM in the test on HeLa [2]; 1200 nM on Tubulin; 32.1 nM in the test on SK-OV-3 [6]; 14.9 nM in the test with HeLa [8]; 18.6 nM with SK-OV-3 [9]. In addition, the figures for the “Ratio IC50” value with SK-OV-3 [4] and with HeLa [7] were 1.7 and 0.9, respectively. In addition, the Activity in the test with HeLa [5] came out at 64.09%.
Turning to `CCN(c1ccc(OC)cc1)c1ncnc2occ(C)c12`, the inhibition on Tubulin (Bos taurus) [1] turned out to be 95%; on Tubulin (Bos taurus) [10], 84%. In addition, the result (at Tubulin (Homo sapiens); in test [3]) was Active. Also, the half-maximal inhibitory concentration (IC50) with HeLa [2] stood at 15.8 nM; at Tubulin, 970 nM; with SK-OV-3 [6], 18.3 nM; in the test with HeLa [8] it was 14.6 nM; in the test with SK-OV-3 [9], 14.5 nM. The “Ratio IC50” value in the test on SK-OV-3 [4] worked out at 1.3; with HeLa [7], 0.9. For the same compound, the Activity with HeLa [5] is given as 63.76%.
On to `CC(=O)O[C@H]1C(=O)[C@@]2(C)[C@H]([C@H](OC(=O)c3ccccc3)[C@]3(O)C[C@H](OC(=O)[C@H](O)[C@@H](NC(=O)c4ccccc4)c4ccccc4)C(C)=C1C3(C)C)[C@]1(OC(C)=O)CO[C@@H]1C[C@@H]2O`, for which the TGI entry in the test with MDA-MB-435 was “Active”.
Consider `COc1ccc(N(c2ncnc3occ(C)c23)C(C)C)cc1`, for which the inhibition at Tubulin (Bos taurus) [1] is 47%. Moreover, on Tubulin, the IC50 stood at 3000 nM.
